Experimental data: ChEMBL document CHEMBL2157877, “Synthesis and pharmacological evaluation of N-substituted 2-(2-oxo-2H-chromen-4-yloxy)propanamide as cyclooxygenase inhibitors” (Bioorg Med Chem Lett, 2012)

molecular target: T1, Prostaglandin G/H synthase 1 (Ovis aries, UniProt P05979); assay: Inhibition of ovine COX1 using arachidonic acid as substrate incubated for 1 min prior to substrate addition measured for 25 secs by TMPD-based chromogenic assay
T1 sequence (P05979 whole entry): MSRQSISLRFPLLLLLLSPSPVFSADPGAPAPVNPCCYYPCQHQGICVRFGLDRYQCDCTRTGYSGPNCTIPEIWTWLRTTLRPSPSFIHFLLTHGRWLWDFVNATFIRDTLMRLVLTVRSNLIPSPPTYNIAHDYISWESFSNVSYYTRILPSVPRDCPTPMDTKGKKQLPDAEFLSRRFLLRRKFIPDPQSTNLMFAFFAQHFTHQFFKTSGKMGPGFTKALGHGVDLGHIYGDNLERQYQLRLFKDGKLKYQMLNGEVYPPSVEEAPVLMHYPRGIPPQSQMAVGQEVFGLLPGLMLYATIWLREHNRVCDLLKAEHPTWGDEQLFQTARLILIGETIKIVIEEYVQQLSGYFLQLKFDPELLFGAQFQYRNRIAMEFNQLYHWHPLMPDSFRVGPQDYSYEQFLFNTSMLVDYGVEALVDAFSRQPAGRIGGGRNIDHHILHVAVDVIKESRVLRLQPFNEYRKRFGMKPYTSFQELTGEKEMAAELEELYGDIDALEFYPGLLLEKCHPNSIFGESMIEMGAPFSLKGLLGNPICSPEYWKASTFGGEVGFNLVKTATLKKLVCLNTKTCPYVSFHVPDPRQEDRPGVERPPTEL
Procedure, shortened: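 COX-1 purified from ram seminal vesicles by chromatography. Reaction in Tris HCl buffer (100 mM, pH 8.0) with hematin, EDTA (3 mM) and enzyme, preincubated with test compound at 25 °C for 1 min. Started with arachidonic acid plus TMPD. Nonenzymatic oxidation subtracted before calculating percent inhibition.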

| Structure (SMILES) | IC50 [µM] |
| --- | --- |
| CC(Oc1cc(=O)oc2ccccc12)C(=O)Nc1ccc(N2CCOCC2=O)cc1 (racemic) | 4.6 |
| COc1ccc(NC(=O)C(C)Oc2cc(=O)oc3ccccc23)cc1 (racemic) | 2.26 |
| CC(Oc1cc(=O)oc2ccccc12)C(=O)Nc1ccc(C(F)(F)F)cc1C#N (racemic) | 9.6 |
| CC(Oc1cc(=O)oc2ccccc12)C(=O)Nc1cccc2c(=O)[nH]ccc12 (racemic) | 2.98 |
| CC(Oc1cc(=O)oc2ccccc12)C(=O)Nc1ccc(F)cc1F (racemic) | 1.64 |

Next, values leading:

| IC50 [µM] | Structure (SMILES) |
| --- | --- |
| 4.61 | Cc1c(Cl)cccc1NC(=O)C(C)Oc1cc(=O)oc2ccccc12 (racemic) |
| 9.64 | CC(Oc1cc(=O)oc2ccccc12)C(=O)Nc1ccncc1 (racemic) |
| 3.33 | CC(Oc1cc(=O)oc2ccccc12)C(=O)NC12CC3CC(C)(CC(C)(C3)C1)C2 (mixture of isomers) |
| 13.7 | CC(Oc1cc(=O)oc2ccccc12)C(=O)N1CCCC1 (racemic) |
| 5.03 | CC(Oc1cc(=O)oc2ccccc12)C(=O)N1CCOCC1 (racemic) |
